High-throughput results from PubChem BioAssay.
Hits are enriched below; roughly 3.7% of the tested compounds scored in any of these assays.
AHR activator – AHR activators, primary screen, cell-based, luminescence, luciferase reporter, human; 320,000 compounds, 2.5% hits; activation, % at 5 µM; Aryl hydrocarbon receptor (Homo sapiens), P35869; AHR-responsive luciferase reporter cells; AID 2796, 2010; in the data active = activation above about 47%
GASC-1 inh – inhibitors of GASC-1 histone demethylase, primary screen, biochemical, fluorescence, DELFIA europium; Lysine-specific demethylase 4C (Homo sapiens), Q9H3R0; GST-JMJD2C(1-420) H3K9me3 demethylation; inhibition, % at 2.35 µM; 330,000 compounds, 0.069% hits;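 active = more than half of a compound's replicate wells show inhibition beyond 50%, single wells judged on their own value; inconclusive = some, but no more than half, of replicates pass 50% inhibition; inactive = no replicate passes 50% inhibition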;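 also: signal counts dimethyl H3K9 product captured on neutravidin plate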
Target sequence (Q9H3R0 1-420 limits assumed): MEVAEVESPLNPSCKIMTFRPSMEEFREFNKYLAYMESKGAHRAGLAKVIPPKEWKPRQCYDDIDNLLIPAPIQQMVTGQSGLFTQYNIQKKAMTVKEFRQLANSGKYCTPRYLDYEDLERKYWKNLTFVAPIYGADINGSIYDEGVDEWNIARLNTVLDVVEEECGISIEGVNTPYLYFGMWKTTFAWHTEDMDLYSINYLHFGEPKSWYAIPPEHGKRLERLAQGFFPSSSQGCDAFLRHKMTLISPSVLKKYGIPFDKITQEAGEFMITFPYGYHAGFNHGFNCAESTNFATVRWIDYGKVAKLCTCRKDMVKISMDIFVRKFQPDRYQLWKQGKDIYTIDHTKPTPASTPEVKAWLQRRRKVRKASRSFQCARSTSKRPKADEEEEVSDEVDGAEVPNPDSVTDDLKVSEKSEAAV
SR-BI DiI-HDL act – activators of SR-BI mediated DiI-HDL uptake, primary screen, ldlA[mSR-BI] CHO cells, DiI fluorescence; activation, % at 12.5 µM; 3 h; 100 = double the neutral-control signal; 320,000 compounds, 0.096% hits;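 active = mean replicate activation of at least 60% and every replicate at or above 60%; inconclusive = mean or all-replicate condition met, but not both; inactive = mean below 60% and not all replicates reaching 60%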
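Test system: SR-BI-overexpressing, LDLR-lacking CHO cells. Measured by: DiI fluorescence, bottom read. Medium: Ham's F12 with 0.5% BSA, HEPES 25 mM, pH 7.4. Timing: 3 h uptake period with compound, 37 °C.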
SR-BI DiI inh – inhibitors of SR-BI mediated HDL lipid uptake, primary screen, ldlA[mSR-BI] cells, fluorescence, single point; 320,000 compounds, 0.96% hits; inhibition, % at 12.5 µM; ldlA[mSR-BI] CHO cells, DiI-HDL uptake fluorescence, 3 h;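 active = mean replicate inhibition of at least 70% and a set share of replicates each scoring 70 or more; inconclusive = meets just one of the two criteria; inactive = fails both criteria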
GAA850 FXN act – FXN promoter activators, primary screen, cell-based, luciferase luminescence, HEK293 lucGAA850 | HEK293 lucGAA850 FXN promoter luciferase reporter, 24 h; percent of 10 µM SAHA response | activation, % at 6 µM | 360,000 compounds, 0.56% hits | AID 540364, 2011;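 active = activation above the average of all compounds screened plus 3 SD, cutoff fixed separately per campaign, cut at about 7.5% in these data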
DiI quencher – DiI fluorescence quenching in cell-free counter-screen | shares compounds with SR-BI DiI inh | cell-free DiI-HDL fluorescence quenching, 30 min | AC50, µM (doses to about 35 µM) | 470 compounds, 20% hits | AID 540326;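 active = quenching, a falling signal, with AC50 below a set limit tied to the top valid dose, actives reach about 32 µM in these data; inconclusive = no clear call, values can overlap the other calls; inactive = rising signal, and the rest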
Each line names hits and unclear results; the compound was inactive in the other large screens (follow-up assays come after a bar, where shown).

COc1ccc(-c2nc(-c3ccc4c(c3)OCO4)[nH]c2-c2ccc(OC)cc2)cc1	SR-BI DiI inh 105 | DiI quencher 2.7µM
Clc1ccc(/C=N/Nc2nnc(Cl)c3ccccc23)cc1	none
CCOc1ccc(CN2C(=O)CC(=O)N(S(=O)(=O)c3ccc(OCC)cc3)C2=O)cc1	none (no result: SR-BI DiI-HDL act, SR-BI DiI inh)
COc1ccc(-c2noc(-c3ccc4c(c3)OCO4)n2)cc1	none
COc1ccc2sc(-c3ccc(N(C)C)cc3)c(C#Cc3cncn3C)c2c1	AHR activator 71, SR-BI DiI inh 77 | DiI quencher 2.2µM
Cc1ccc(-c2noc(Cn3cc(S(=O)(=O)N4CCCC4)ccc3=O)n2)cc1	none (no result: GASC-1 inh)
O=C(CN1CCN(c2ncc(C(F)(F)F)cc2Cl)CC1)NCCNc1ncc(C(F)(F)F)cc1Cl	SR-BI DiI inh 75 | DiI quencher inactive
OCC[C@H]1C[C@H](O)[C@@H](O)[C@]2(Cc3ccccc3CCO2)O1	none
CCOC(=O)CSc1nc(=O)n2ccccc2n1	none
COc1ccc(-c2nnc(Nc3ccc(S(=O)(=O)Nc4nccs4)cc3)c3ccccc23)cc1	none (no result: AHR activator)
CN(C(=O)COC(=O)c1c2c(nc3ccccc13)/C(=C/c1cccc([N+](=O)[O-])c1)CCC2)C1CCS(=O)(=O)C1 (stereo not given)	none | DiI quencher inactive
COc1ccc2sc(-c3ccc(N(C)C)cc3)c(C#CC(C)(C)O)c2c1	SR-BI DiI inh 103 | DiI quencher 2.9µM
O=C(c1cn(-c2ccccc2)nc1-c1cccc([N+](=O)[O-])c1)N1CCCCC1	SR-BI DiI inh 73 | DiI quencher inactive
CC(=O)c1cc(C#N)c(SCc2ccccc2C#N)nc1C	SR-BI DiI inh 75 | DiI quencher inactive
COc1cc2nc3c4ccccc4n(CC#N)c3nc2cc1OC	none (no result: AHR activator, SR-BI DiI-HDL act, SR-BI DiI inh, GAA850 FXN act)
CN(C(=O)COC(=O)c1c[nH]c(=O)[nH]c1=O)C1CCCCC1	SR-BI DiI inh 79 | DiI quencher inactive
Cc1ccc(S(=O)(=O)NC2c3cccc4cccc(c34)C2Sc2ncccn2)cc1 (stereo not given)	none
COC(=O)[C@@]1(Cc2ccc(F)cc2)[C@H]2c3cc(C(=O)N4CCCC4)n(CCCNc4ncc(C(F)(F)F)cc4Cl)c3C[C@H]2CN1C(=O)c1ccccc1	none | DiI quencher inactive
O=C(Nc1ccc(N2CCOCC2)cc1)c1cc2c(s1)CCCC2	SR-BI DiI inh 100 | DiI quencher 16µM
COc1ccc(NC(=O)C2CCCN(S(=O)(=O)c3ccc4c(c3)CCCN4C(C)=O)C2)cc1Cl (stereo not given)	none
COc1ccc(C(=O)Nc2nc3ccccc3[nH]2)cc1OC	none
CN(C)C(=O)N1CCC(C(=O)N2CCCC(C(=O)c3cccc4ccccc34)C2)CC1 (stereo not given)	none
Cc1[nH]c2ccccc2c1/C=N/NC(=O)c1ccc(N)cc1	none
CCN(CC(=O)Nc1c(F)cccc1F)C(=O)Cn1[nH]c(=O)c2ccccc2c1=O	none
O=C(CN1CCN(S(=O)(=O)c2ccc(Br)s2)CC1)N1CCCCC1	none
O=C(Nc1cccc(S(=O)(=O)N2CCOCC2)c1)C1CCN(S(=O)(=O)c2ccccc2)CC1	SR-BI DiI inh inconclusive | DiI quencher inactive
CC(=O)c1ccc(N2CCN(C(=O)/C=C/c3ccc(S(=O)(=O)NCc4ccco4)cc3)CC2)cc1	SR-BI DiI inh 88 | DiI quencher inactive
O=C(CSc1nc2c(c(=O)[nH]1)CCC2)Nc1cccc(F)c1	none
COc1ccc(NC(=O)Nc2ccccc2OC)cc1	none
CCn1nc(C(=O)Nc2nc3ccccc3[nH]2)c2ccccc2c1=O	none
Cc1cc(C)cc(OCC(=O)OCC(=O)NCCC2=CCCCC2)c1	none
CC(Cc1c[nH]c2ccccc12)C(=O)N1CCN(c2ccccc2F)CC1 (stereo not given)	none
CCOC(=O)c1[nH]c2c(c1C)C(=O)CC(c1ccc(F)cc1)C2 (stereo not given)	SR-BI DiI inh inconclusive | DiI quencher inactive
Cc1cc(CN(C)C(=O)C2CCC(=O)N(CCc3cccc(F)c3)C2)on1 (stereo not given)	none | DiI quencher inactive
Cc1c(Cl)cccc1NC(=O)NCc1ccncc1	none
COCc1cc(C)nc(NCCc2ccccc2)c1C#N	none
CCCCCOC(=O)c1[nH]c2c(c1C)C(=O)CC(c1ccco1)C2 (stereo not given)	AHR activator 140, SR-BI DiI inh 80 | DiI quencher inactive
N#Cc1ccc(CN2CCN(C(=O)c3ccc(S(=O)(=O)NCc4ccco4)cc3)CC2)cc1	SR-BI DiI inh inconclusive | DiI quencher inactive
CCCCn1c(N)c(N(Cc2ccccc2OC)C(=O)c2c(CC)noc2C)c(=O)[nH]c1=O	none
CCOCCOC(=O)c1[nH]c2c(c1C)C(=O)CC(c1cccs1)C2 (stereo not given)	SR-BI DiI inh 75 | DiI quencher inactive
CC(=O)Nc1c(I)c(C(=O)N[C@H]2C(O)O[C@H](CO)[C@@H](O)[C@@H]2O)c(I)c(N(C)C(C)=O)c1I (stereo not given in full)	none (no result: GASC-1 inh) | DiI quencher inactive
O=C(Nc1ncnc2sc3c(c12)CCCC3)c1ccncc1	none
O=C(Nc1ccn(Cc2c(F)c(F)c(F)c(F)c2F)n1)c1ccc(COc2ccccc2Cl)cc1	SR-BI DiI inh 73 | DiI quencher inactive
Cc1ccc(/C=C/C(=O)c2c(C)nc3ccccn23)cc1	none
O=c1[nH]c(CSc2ncn[nH]2)nc2ccccc12	none
CCC(C)c1ccccc1N1CC(C(=O)N2CCN(S(=O)(=O)c3ccccc3Br)CC2)CC1=O (stereo not given)	SR-BI DiI inh 78 | DiI quencher inactive
C=CCN(CC=C)C(=O)COn1nnc2ccc(S(=O)(=O)N3CCOCC3)cc21	none | DiI quencher inactive
COc1ccc(CNC(=O)c2sc(=O)n(Cc3cc(C(C)=O)ccc3OC)c2C)cc1	none (no result: AHR activator, GASC-1 inh, SR-BI DiI-HDL act, SR-BI DiI inh)
Cc1ccc(C)c(NC(=O)c2ccc3c(c2)N(Cc2ccc(F)cc2)C(=O)CS3=O)c1 (stereo not given)	none | DiI quencher inactive
